This is an account of results in ChEMBL document CHEMBL1133682, “New arylpiperazine derivatives as antagonists of the human cloned 5-HT(4) receptor isoforms” (J Med Chem, 2000).

Experiment [1] addresses T1, 5-hydroxytryptamine receptor 4 (Homo sapiens, UniProt Q13639). As to the kind of experiment: Binding affinity was determined against cloned 5-hydroxytryptamine 4D receptor isoform expressed in COS-7 cells. It counts as cell-based.
In experiment [2] the target is T1, 5-hydroxytryptamine receptor 4. As to the kind of experiment: Binding affinity was determined against cloned 5-hydroxytryptamine 4C receptor isoform expressed in COS-7 cells. The class given is cell-based.
For experiment [3] the target is unchanged. As to the kind of experiment: Concentration required to produce half-maximal response against 5-hydroxytryptamine receptor on the L-type calcium current (I Ca) in isolated human atrial myocytes. It counts as cell-based, Cardiac atrium. The method in brief:
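Whole-cell patch clamp on enzymatically dissociated human atrial myocytes, room temperature (19–25 °C); Cs-based internal, pCa 8.5; I_Ca at 0 mV every 8 s, peak minus current at end of 400-ms pulse.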

Experiment [4] has the same target. The experiment is described as follows: Binding affinity was determined against cloned 5-hydroxytryptamine 4E receptor isoform expressed in C6 glial cells incubated with 0.2 nM [3H]GR-113808. The class given is cell-based.
Experiment [5] has the same target. As to the kind of experiment: Binding affinity was determined against cloned 5-hydroxytryptamine 4A receptor isoform expressed in COS-7 cells. The class given is cell-based.
Experiment [6] shares this target. As to the kind of experiment: ,Antagonism of stimulation of 5-hydroxytryptamine receptor on the L-type calcium current (I Ca) in isolated human atrial myocytes. The class given is functional, cell-based, Cardiac atrium.
For experiment [7] the target is unchanged. As to the kind of experiment: Binding affinity was determined against cloned 5-hydroxytryptamine 4B receptor isoform expressed in COS-7 cells. It counts as cell-based.

The structures appear in SMILES notation.

T1 sequence (Q13639 whole entry, canonical isoform): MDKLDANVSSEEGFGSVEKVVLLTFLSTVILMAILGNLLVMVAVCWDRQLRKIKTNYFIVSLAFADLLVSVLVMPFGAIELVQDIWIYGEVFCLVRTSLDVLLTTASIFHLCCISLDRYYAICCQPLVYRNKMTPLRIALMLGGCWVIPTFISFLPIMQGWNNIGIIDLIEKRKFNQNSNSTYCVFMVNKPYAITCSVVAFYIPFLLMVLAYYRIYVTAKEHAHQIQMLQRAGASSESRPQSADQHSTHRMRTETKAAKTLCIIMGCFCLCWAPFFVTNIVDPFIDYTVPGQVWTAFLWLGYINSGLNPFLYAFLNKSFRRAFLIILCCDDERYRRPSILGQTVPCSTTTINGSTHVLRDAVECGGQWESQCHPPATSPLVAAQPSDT

For `COc1cc(N)c(Cl)cc1C(=O)OCCN1CCN(c2ncccn2)CC1`, the Ki is 7.03 nM in experiment [1]; 2.47 nM in experiment [2]; 1 nM in experiment [4]; 3.5 nM in experiment [5]; 8.1 nM in experiment [7]. Besides, in experiment [3], the EC50 is 4.5 nM. In experiment [6], the dissociation constant Kd was 0.7 nM.
Molecule `COc1cc(N)c(Cl)cc1C(=O)OCCN1CCN(Cc2ccccc2)CC1` had an inhibition constant Ki in experiment [4] of 240 nM.
Same read-out and setting: next, `COc1cc(N)c(Cl)cc1C(=O)OCCN1CCN(c2ccccc2OC)CC1`: 64 nM; `COc1ccc(N2CCN(CCOC(=O)c3cc(Cl)c(N)cc3OC)CC2)cc1`: 17.7 nM; `COc1cc(N)c(Cl)cc1C(=O)OCCCN1CCN(c2ccccc2)CC1`: 11.5 nM.
`COc1cc(N)c(Cl)cc1C(=O)OCCN1CCN(c2cnc(Cl)nc2)CC1` showed a Ki in experiment [4] of 9.8 nM.
Molecule `COc1cc(N)c(Cl)cc1C(=O)OCCN1CCN(c2ccccc2F)CC1` showed a Ki in experiment [4] of 16.8 nM.
The same measure, in the same setting: under `CCOC(=O)N1CCN(CCOC(=O)c2cc(Cl)c(N)cc2OC)CC1` stands 23 nM.
Still for that read-out and setting: under `COc1cc(N)c(Cl)cc1C(=O)OCCN1CCN(c2ccc(Cl)nn2)CC1` stands 2 nM; under `COc1cc(N)c(Cl)cc1C(=O)OCCN1CCN(C(=O)OC(C)(C)C)CC1`, > 1000 nM.
In the case of `COc1cc(N)c(Cl)cc1C(=O)OCCN1CCN(c2ccccc2)CC1`, the inhibition constant (Ki) in experiment [1] was determined as 32 nM; in experiment [2] it was 12.5 nM; in experiment [4], 14.3 nM; in experiment [5], 23 nM; in experiment [7], 55 nM.
As for `COc1cccc(N2CCN(CCOC(=O)c3cc(Cl)c(N)cc3OC)CC2)c1`, in experiment [4], the affinity corresponds to a Ki of 3 nM.
The same measure, in the same setting: under `COc1cc(N)c(Cl)cc1C(=O)OCCN1CCN(c2ccccc2Cl)CC1` stands 296 nM; under `COc1cc(N)c(Cl)cc1C(=O)OCCN1CCN(c2cccc3ccccc23)CC1`, > 1000 nM.
The same measure, in the same setting: next, `COc1cc(N)c(Cl)cc1C(=O)OCCN1CCN(c2cccnn2)CC1`: 1.4 nM; `COc1cc(N)c(Cl)cc1C(=O)OCCN1CCN(c2ccncn2)CC1`: 9.2 nM; `COc1cc(N)c(Cl)cc1C(=O)OCCN1CCN(C)CC1`: > 1000 nM.
The same measure, in the same setting: next, `COc1cc(N)c(Cl)cc1C(=O)OCCN1CCN(c2ccccn2)CC1`: 1.5 nM; `Cn1cc(C(=O)OCC2CCN(CCNS(C)(=O)=O)CC2)c2ccccc21`: 0.1 nM; `COc1cc(N)c(Cl)cc1C(=O)OCCN1CCN(c2ccc(Cl)cc2)CC1`: 715 nM.
`COc1cc(N)c(Cl)cc1C(=O)OCCN1CCN(c2ccncc2)CC1` gave a Ki in experiment [4] of 3.5 nM.
Same read-out and setting: next, `COc1cc(N)c(Cl)cc1C(=O)OCCN1CCN(c2ccc(F)cc2)CC1`: 23.1 nM; `COc1cc(N)c(Cl)cc1C(=O)OCCN1CCNCC1`: > 1000 nM.
On the same count and under the same terms, next, `COc1cc(N)c(Cl)cc1C(=O)OCCN1CCN(c2cccc(Cl)c2)CC1`: 162 nM; `COc1cc(N)c(Cl)cc1C(=O)OCCN1CCN(c2cnccn2)CC1`: 1.4 nM; `COc1cc(N)c(Cl)cc1C(=O)OCCN1CCN(c2cccc(C(F)(F)F)c2)CC1`: 199 nM.

As usually defined, the Ki is a dissociation constant, usually derived from enzyme kinetics or from competition with a known ligand. Read a low Ki as tighter binding. For orientation: EC50 means the concentration at which the effect is half-maximal. As usually defined, the Kd is the constant that tells how readily two partners part at equilibrium.
